Laboratory results reported in ChEMBL document CHEMBL2429859, “Inhibiting aberrant signal transducer and activator of transcription protein activation with tetrapodal, small molecule Src homology 2 domain binders: promising agents against multiple myeloma” (J Med Chem, 2013).
Activity calls are given as the source filed them. The calls are words filed in the database; no cut-off is given here.

Columns and labels:
[1] = target: T1, Tyrosine-protein kinase JAK3 (Homo sapiens) (UniProt P52333); assay: Inhibition of JAK3 JH1 domain (unknown origin) assessed as residual activity at 5 uM relative to control
T1 sequence (whole entry): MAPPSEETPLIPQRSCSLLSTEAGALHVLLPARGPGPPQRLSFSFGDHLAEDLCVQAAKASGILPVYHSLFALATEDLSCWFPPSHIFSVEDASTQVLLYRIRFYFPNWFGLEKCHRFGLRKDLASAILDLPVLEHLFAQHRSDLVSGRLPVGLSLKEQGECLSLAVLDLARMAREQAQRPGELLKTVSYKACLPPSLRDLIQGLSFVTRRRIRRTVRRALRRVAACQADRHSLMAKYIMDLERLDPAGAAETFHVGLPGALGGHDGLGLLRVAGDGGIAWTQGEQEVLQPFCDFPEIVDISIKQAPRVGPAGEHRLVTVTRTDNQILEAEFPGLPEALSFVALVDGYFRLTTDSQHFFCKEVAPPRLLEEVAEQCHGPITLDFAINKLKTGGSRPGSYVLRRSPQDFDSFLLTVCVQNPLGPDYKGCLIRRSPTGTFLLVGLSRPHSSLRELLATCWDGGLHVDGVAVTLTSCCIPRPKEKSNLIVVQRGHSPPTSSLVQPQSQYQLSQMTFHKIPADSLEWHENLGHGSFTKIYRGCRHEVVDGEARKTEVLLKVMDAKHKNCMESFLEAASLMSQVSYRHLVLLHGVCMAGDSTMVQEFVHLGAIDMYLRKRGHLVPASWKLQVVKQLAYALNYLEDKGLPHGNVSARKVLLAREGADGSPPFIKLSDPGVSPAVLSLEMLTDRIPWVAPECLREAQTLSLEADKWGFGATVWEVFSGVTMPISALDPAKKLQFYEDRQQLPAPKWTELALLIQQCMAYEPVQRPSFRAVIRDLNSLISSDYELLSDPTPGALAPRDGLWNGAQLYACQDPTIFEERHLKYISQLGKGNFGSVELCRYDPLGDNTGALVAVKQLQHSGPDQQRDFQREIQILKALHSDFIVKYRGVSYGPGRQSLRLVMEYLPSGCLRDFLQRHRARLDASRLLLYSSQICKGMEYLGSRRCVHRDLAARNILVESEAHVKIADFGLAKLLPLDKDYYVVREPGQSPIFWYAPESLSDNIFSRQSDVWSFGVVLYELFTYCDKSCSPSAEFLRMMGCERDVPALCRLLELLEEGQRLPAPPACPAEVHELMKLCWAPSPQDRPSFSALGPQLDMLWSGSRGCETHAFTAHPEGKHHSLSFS
Summary of the method: (§1)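 Kinase profiling used a KinomeScan at 5 µM across 132 kinases, including 37 with SH2 domains.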

[2] = target: Tyrosine-protein kinase JAK1 (Homo sapiens) (UniProt P23458); assay: Inhibition of JAK1 (unknown origin) assessed as residual activity at 5 uM relative to control; summary of the method: as §1
[3] = test system: XG6; assay: Induction of apoptosis in human XG6 cells at 10 to 20 uM by annexin V/propidium iodide staining-based flow cytometric analysis; assay type: functional, cell-based
Summary of the method: (§2)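 Apoptosis was measured by flow cytometry of Annexin V and propidium iodide staining. Viable, early apoptotic and late apoptotic cells were scored by quadrant, with time points at 24 and 48 h.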

[4] = test system: RPMI-8226; assay: Induction of apoptosis in human RPMI8226 cells at 10 to 20 uM by annexin V/propidium iodide staining-based flow cytometric analysis; assay type: functional, cell-based; conditions: TDE = time-dependent effect; summary of the method: as §2
[5] = test system: JJN-3; assay: Induction of apoptosis in human JJN-3 cells assessed as induction of PARP cleavage at 10 to 30 uM by Western blot analysis; assay type: functional, cell-based
Summary of the method: (§3)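 Treated cells were washed in cold PBS and lysed 30 min on ice in Tris-HCl pH 7.4/NaCl/EDTA/1% NP-40 with PMSF, vanadate and protease inhibitors. Lysates were Bradford-normalized, and 10-30 µg protein was run on 7-10% SDS-PAGE and transferred to PVDF. Blots were blocked in 5% BSA/TBST, probed overnight at 4 °C, then with HRP secondary, and detected by ECL.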

[6] = target: Signal transducer and activator of transcription 3 (Homo sapiens, UniProt P40763); assay: Inhibition of Stat3-mediated luciferase expression in human 8226 cells at 7.5 to 15 uM after 6 hrs relative to control; assay type: cell-based
Summary of the method: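 Myeloma cells stably carried a Stat3-driven firefly luciferase reporter (puromycin-selected) and a CMV-driven Renilla luciferase internal control (hygromycin-selected), each selected for 2 weeks. After drug treatment, dual luciferase activity was read as relative luciferase units, firefly/Renilla.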

[7] = test system: JJN-3; assay: Inhibition of total Stat3 level in human JJN-3 cells at 5 to 10 uM after 6 hrs by Western blot analysis; assay type: functional, cell-based; summary of the method: as §3

Chain of Signal transducer and activator of transcription 3 (P40763 whole entry): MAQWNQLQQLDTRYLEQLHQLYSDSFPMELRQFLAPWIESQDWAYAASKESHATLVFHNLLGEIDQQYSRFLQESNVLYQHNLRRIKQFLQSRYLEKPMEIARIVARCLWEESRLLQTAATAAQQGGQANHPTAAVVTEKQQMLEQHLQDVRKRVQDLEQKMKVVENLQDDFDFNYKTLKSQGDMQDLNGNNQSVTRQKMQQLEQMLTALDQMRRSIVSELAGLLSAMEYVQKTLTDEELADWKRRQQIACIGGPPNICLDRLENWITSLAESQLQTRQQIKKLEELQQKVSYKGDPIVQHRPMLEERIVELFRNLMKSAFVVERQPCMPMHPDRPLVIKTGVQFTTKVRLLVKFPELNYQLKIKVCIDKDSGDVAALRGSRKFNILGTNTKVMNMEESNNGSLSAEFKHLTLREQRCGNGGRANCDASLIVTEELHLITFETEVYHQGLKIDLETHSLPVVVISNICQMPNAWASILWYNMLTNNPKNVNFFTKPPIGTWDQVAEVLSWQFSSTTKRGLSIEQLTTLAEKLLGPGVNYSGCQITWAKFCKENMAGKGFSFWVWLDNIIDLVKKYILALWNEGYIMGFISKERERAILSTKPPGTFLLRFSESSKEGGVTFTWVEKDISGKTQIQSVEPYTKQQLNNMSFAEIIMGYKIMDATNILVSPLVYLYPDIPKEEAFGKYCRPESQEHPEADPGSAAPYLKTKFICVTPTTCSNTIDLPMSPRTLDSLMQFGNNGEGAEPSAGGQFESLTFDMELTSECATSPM
Chain of Tyrosine-protein kinase JAK1 (Homo sapiens) (P23458 whole entry): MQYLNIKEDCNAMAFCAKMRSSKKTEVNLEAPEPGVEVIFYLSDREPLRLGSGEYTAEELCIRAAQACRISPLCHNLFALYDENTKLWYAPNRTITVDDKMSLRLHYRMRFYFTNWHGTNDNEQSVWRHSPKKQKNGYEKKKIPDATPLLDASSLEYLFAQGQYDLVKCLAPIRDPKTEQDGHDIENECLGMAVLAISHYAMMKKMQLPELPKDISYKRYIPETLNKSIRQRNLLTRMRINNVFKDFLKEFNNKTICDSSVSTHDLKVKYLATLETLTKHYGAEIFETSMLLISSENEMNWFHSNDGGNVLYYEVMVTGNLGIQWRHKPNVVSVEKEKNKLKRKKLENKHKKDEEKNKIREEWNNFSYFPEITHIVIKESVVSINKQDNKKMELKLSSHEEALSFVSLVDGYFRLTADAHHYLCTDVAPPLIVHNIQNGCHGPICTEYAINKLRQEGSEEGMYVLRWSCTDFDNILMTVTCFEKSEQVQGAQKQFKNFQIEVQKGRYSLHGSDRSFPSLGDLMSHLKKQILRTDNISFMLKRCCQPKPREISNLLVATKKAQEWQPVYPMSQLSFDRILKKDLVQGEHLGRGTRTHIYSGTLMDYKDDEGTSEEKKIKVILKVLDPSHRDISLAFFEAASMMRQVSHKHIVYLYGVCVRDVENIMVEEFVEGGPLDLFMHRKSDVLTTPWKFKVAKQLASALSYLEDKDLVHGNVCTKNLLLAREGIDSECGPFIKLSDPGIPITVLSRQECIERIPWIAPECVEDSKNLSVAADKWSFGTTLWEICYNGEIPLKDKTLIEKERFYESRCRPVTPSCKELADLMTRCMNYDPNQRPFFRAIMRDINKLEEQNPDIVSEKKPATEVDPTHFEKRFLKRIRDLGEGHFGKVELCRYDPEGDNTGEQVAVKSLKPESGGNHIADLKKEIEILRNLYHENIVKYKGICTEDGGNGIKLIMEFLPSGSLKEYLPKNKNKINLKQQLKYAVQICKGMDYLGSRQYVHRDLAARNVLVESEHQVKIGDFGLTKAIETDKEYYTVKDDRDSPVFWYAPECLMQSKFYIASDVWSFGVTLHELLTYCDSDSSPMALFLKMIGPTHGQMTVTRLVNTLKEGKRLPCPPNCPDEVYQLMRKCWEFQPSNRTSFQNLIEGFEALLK

Row | Compound | Activity [1] | Activity [2] | Activity [3] | Activity [4] | Activity [5] | inhibition [6] | inhibition [7]
1 | Cc1ccc(S(=O)(=O)N(CC(=O)N(Cc2ccc(C3CCCCC3)cc2)c2ccc(C(=O)O)c(O)c2)Cc2ccccc2C(F)(F)F)cc1 | 84% | 84% | Active | tde | Active |  | 
2 | O=C(O)c1ccc(N(Cc2ccc(C3CCCCC3)cc2)C(=O)CN(Cc2ccccc2C(F)(F)F)S(=O)(=O)c2c(F)c(F)c(F)c(F)c2F)cc1O |  |  |  |  |  | 50% | inactive
